{"data": "Measurements of several laboratories", "target": "Mitogen-activated protein kinase kinase kinase 7 (MAP3K7, Homo sapiens, UniProt O43318)", "Residues used in one study (O43318 1-606)": "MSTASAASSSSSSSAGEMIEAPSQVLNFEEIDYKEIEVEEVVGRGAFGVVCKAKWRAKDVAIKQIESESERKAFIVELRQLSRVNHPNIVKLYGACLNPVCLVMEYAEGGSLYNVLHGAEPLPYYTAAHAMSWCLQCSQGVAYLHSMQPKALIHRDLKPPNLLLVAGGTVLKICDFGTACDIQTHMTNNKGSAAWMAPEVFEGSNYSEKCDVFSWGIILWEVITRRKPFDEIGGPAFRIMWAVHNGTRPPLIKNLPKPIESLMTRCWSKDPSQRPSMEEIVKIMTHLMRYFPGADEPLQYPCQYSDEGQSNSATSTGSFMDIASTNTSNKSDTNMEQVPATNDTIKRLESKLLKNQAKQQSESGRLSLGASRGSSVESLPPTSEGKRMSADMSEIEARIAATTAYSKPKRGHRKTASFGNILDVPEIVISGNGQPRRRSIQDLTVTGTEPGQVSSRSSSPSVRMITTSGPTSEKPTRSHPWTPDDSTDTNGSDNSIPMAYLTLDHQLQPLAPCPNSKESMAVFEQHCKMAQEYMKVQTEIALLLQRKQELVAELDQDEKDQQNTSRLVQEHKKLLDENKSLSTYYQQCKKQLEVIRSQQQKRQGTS", "note": "Each line is one published result; the experiments were not run side by side."}
{"SMILES": "CC#CC(=O)N1CCC[C@H]1c1nc(-c2ccc(C(=O)Nc3ccccn3)cc2)c2c(N)nccn12", "test": "enzyme activity, inhibitor", "conditions": "1 µM", "endpoint": "inhibition", "result": "12%"}
{"SMILES": "CCCCC(=O)Nc1ccc(-c2ccc3ncn(CCC)c(=O)c3c2)cn1", "test": "binding, competition with immobilised ligand", "conditions": "0.5 µM", "endpoint": "remaining binding", "result": "87%"}
{"SMILES": "C[C@H]1CC[C@H](n2c3cnccc3c3cnc(Nc4ccc5c(n4)CCN(C(=O)CO)C5)nc32)CC1", "test": "binding, competition with immobilised ligand", "conditions": "1 µM", "endpoint": "remaining binding", "result": "47%"}
{"SMILES": "Cc1cc(O)c(-c2ccc([C@@H](C)CN(C)C)cc2)c2c1[nH]c(=O)c1sccc12", "test": "enzyme activity, inhibitor", "conditions": "0.1 µM", "endpoint": "inhibition", "result": "-18.1%"}
{"SMILES": "CS(=O)(=NC#N)c1ccccc1Nc1nc(Nc2ccc(CO)nc2)ncc1Cl (centres unmarked)", "test": "enzyme activity, inhibitor", "conditions": "1 µM", "endpoint": "remaining activity", "result": "55.8%"}
{"SMILES": "CN1CCN(C(=O)c2ccc(NC(=O)Nc3ccc(N(C)c4ccnc(Nc5ccc(CS(C)(=O)=O)cc5)n4)cc3)cc2)CC1", "test": "binding, competition with immobilised ligand", "conditions": "1 µM", "endpoint": "remaining binding", "result": "25%"}
{"SMILES": "C=CC(=O)N1CCC([C@@H]2CCNc3c(C(N)=O)c(-c4ccc(Oc5ccccc5)cc4)nn32)CC1", "test": "enzyme activity, inhibitor", "conditions": "1 µM", "endpoint": "inhibition", "result": "19%"}
{"SMILES": "CS(=O)(=O)c1ccccc1Nc1nc(Nc2ccnc(CO)c2)ncc1Cl", "test": "enzyme activity, inhibitor", "conditions": "1 µM", "endpoint": "remaining activity", "result": "70.7%"}
